Assay results: ChEMBL document CHEMBL4699574, “Discovery of Ketone-Based Covalent Inhibitors of Coronavirus 3CL Proteases for the Potential Therapeutic Treatment of COVID-19” (J Med Chem, 2020)

What was measured:
SARS-CoV = assay: Antiviral activity against SARS COV-1 infected in monkey vero 76 cells assessed as reduction in virus-induced cytopathic effect measured after 66 hrs by neutral red method or cell titer glo-based luminescence assay; format: functional, organism-based; conditions: Severe acute respiratory syndrome-related coronavirus
[1] = Reversible inhibition of SARS coronavirus Urbani 3CL protease(9985 to 10902) using TAMRA-SITSAVLQSGFRKMK(DABCYL)-OH as substrate measured for 10 mins by FRET assay
Procedure, shortened: (§1)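 SARS CoV-1 3CLpro FRET assay; each value calculated from at least eight data points, with at least two independent determinations.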

SARS coronavirus Urbani [2] = assay: Irreversible inhibition of SARS coronavirus Urbani 3CL protease (9985 to 10902) assessed as first order inhibition rate constant (Kobs/I ratio) using TAMRA-SITSAVLQSGFRKMK(DABCYL)-OH as substrate measured for 10 mins by FRET assay
Procedure, shortened: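 SARS CoV-1 3CL protease activity was monitored by a FRET read-out. Irreversible, time-dependent inactivation was expressed as kobs/I. Each value was calculated from at least eight data points, with at least two independent determinations.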

[3] = Irreversible inhibition of SARS coronavirus Urbani 3CL protease (9985 to 10902) using TAMRA-SITSAVLQSGFRKMK(DABCYL)-OH as substrate measured for 10 mins by FRET assay; procedure, shortened: as §1
[4] = Permeability of compound in human Caco-2 cells; format: ADME, cell-based
SARS coronavirus Urbani [5] = assay: Irreversible inhibition of SARS coronavirus Urbani 3CL protease (9985 to 10902) at 1 uM using TAMRA-SITSAVLQSGFRKMK(DABCYL)-OH as substrate measured for 10 mins by FRET assay relative to control
[6] = Glutathione reactivity in pH 7.8 Tris buffer assessed as half-life at 1 uM measured after 30 mins by LC/MS analysis; format: ADME
[7] = Metabolic stability in human plasma assessed as half-life at 1 uM incubated for 60 mins by LC/MS analysis; format: ADME, cell-free
[8] = Solubility of the compound in vehicle formulations; format: physicochemical

| SMILES | EC50 (SARS-CoV) | IC50 [1] | IC50 [3] | also measured |
| --- | --- | --- | --- | --- |
| CCOCC(=O)[C@H](C[C@@H]1CCNC1=O)NC(=O)[C@H](CC(C)(C)C)NC(=O)c1cc2ccccc2[nH]1 | 20000 nM | 112 nM |  |  |
| CC(C)(C)C[C@H](NC(=O)[C@H]1CCCO1)C(=O)N[C@@H](C[C@@H]1CCNC1=O)C(=O)CO | 33000 nM | 91 nM |  |  |
| COc1cccc2[nH]c(C(=O)N[C@@H](CC(C)C)C(=O)N[C@@H](C[C@@H]3CCNC3=O)C(=O)COC(=O)c3c(F)cccc3F)cc12 |  |  |  | K (SARS coronavirus Urbani [2]): 12800 M⁻¹ s⁻¹ |
| COc1cccc2[nH]c(C(=O)N[C@@H](CC(C)C)C(=O)N[C@@H](C[C@@H]3CCNC3=O)C(=O)COC(=O)c3ccc(C#N)cc3)cc12 |  |  | 53 nM |  |
| COCC(=O)[C@H](C[C@@H]1CCNC1=O)NC(=O)[C@H](CC(C)C)NC(=O)c1cc2ccccc2[nH]1 | 45000 nM | 131 nM |  |  |
| COc1cccc2[nH]c(C(=O)N[C@@H](Cc3ccccc3)C(=O)N[C@@H](C[C@@H]3CCNC3=O)C(=O)CO)cc12 | 47000 nM | 103 nM |  | permeability [4]: Impermeable |
| COc1cccc2[nH]c(C(=O)N[C@@H](CC(C)C)C(=O)N[C@@H](C[C@@H]3CCNC3=O)C(=O)COC(=O)c3ccc(Cl)cc3O)cc12 |  |  |  | K (SARS coronavirus Urbani [2]): 11500 M⁻¹ s⁻¹ |
| COc1cccc2[nH]c(C(=O)N[C@@H](CC(C)C)C(=O)N[C@@H](C[C@@H]3CCNC3=O)C(=O)COC(=O)c3ccc(Cl)cc3)cc12 |  |  | 97 nM |  |
| COc1cccc(OC)c1C(=O)OCC(=O)[C@H](C[C@@H]1CCNC1=O)NC(=O)[C@H](CC(C)C)NC(=O)c1cc2c(OC)cccc2[nH]1 |  |  | 205 nM |  |
| COc1ccc(C(=O)OCC(=O)[C@H](C[C@@H]2CCNC2=O)NC(=O)[C@H](CC(C)C)NC(=O)c2cc3c(OC)cccc3[nH]2)cc1 |  |  | 79 nM |  |
| COc1cccc2[nH]c(C(=O)N[C@@H](CC(C)C)C(=O)N[C@@H](C[C@@H]3CCNC3=O)C(=O)CCl)cc12 |  |  |  | K (SARS coronavirus Urbani [2]): 283000 M⁻¹ s⁻¹ |
| COc1cccc2[nH]c(C(=O)N[C@@H](CC(C)C)C(=O)N[C@@H](C[C@@H]3CCNC3=O)C(=O)COC(=O)c3ccc(C#N)cc3F)cc12 |  |  |  | K (SARS coronavirus Urbani [2]): 13300 M⁻¹ s⁻¹ |
| COCC(=O)[C@H](C[C@@H]1CCNC1=O)NC(=O)[C@H](CC(C)(C)C)NC(=O)c1cc2ccccc2[nH]1 | 46000 nM | 105 nM |  |  |
| COc1cccc2[nH]c(C(=O)N[C@@H](CC(C)(C)C)C(=O)N[C@@H](C[C@@H]3CCNC3=O)C(=O)CO)cc12 | 10000 nM | 7 nM |  | permeability [4]: Impermeable |
| COCC(=O)[C@H](C[C@@H]1CCNC1=O)NC(=O)[C@H](CC(C)C)NC(=O)c1cc2c(OC)cccc2[nH]1 | 31000 nM | 53 nM |  |  |
| CC(C)C[C@H](NC(=O)c1cc2ccccc2[nH]1)C(=O)N[C@@H](C[C@@H]1CCNC1=O)C(=O)CO | 20000 nM | 38 nM |  |  |
| COc1cccc2[nH]c(C(=O)N(C)[C@@H](CC(C)C)C(=O)N[C@@H](C[C@@H]3CCNC3=O)C(=O)CO)cc12 | 19000 nM | 83 nM |  | permeability [4]: Impermeable |
| COc1cccc2[nH]c(C(=O)N[C@@H](CC(C)C)C(=O)N[C@@H](C[C@@H]3CCNC3=O)C(=O)COC(=O)C(C)(C)C)cc12 |  |  | 230 nM |  |

| SMILES | EC50 (SARS-CoV) | IC50 [1] | IC50 [3] | also measured |
| --- | --- | --- | --- | --- |
| COCC(=O)[C@H](C[C@@H]1CCNC1=O)NC(=O)[C@H](CC(C)(C)C)NC(=O)c1cc2c(OC)cccc2[nH]1 | 32000 nM | 35 nM |  |  |
| CC(C)C[C@H](NC(=O)OC(C)(C)C)C(=O)N[C@@H](C[C@@H]1CCNC1=O)C(=O)COC(=O)c1c(Cl)cccc1Cl |  |  |  | inhibition (SARS coronavirus Urbani [5]): 24% |
| COc1cccc2[nH]c(C(=O)N[C@@H](CC(C)C)C(=O)N[C@@H](C[C@@H]3CCNC3=O)C(=O)COC(=O)c3ccc(C)cc3)cc12 |  |  | 87 nM |  |
| COc1cccc2[nH]c(C(=O)N[C@@H](CC(C)C)C(=O)N[C@@H](C[C@@H]3CCNC3=O)C(=O)COC(=O)c3ccccc3)cc12 |  |  | 86 nM |  |
| COc1cccc2[nH]c(C(=O)N[C@@H](CC(C)C)C(=O)N[C@@H](C[C@@H]3CCNC3=O)C(=O)COC(=O)C3CC3)cc12 |  |  | 182 nM |  |
| COc1cccc2[nH]c(C(=O)N[C@@H](CC(C)C)C(=O)N[C@@H](C[C@@H]3CCNC3=O)C(=O)COC(=O)c3ccc(F)cc3)cc12 |  |  | 82 nM |  |
| CCCC[C@H](NC(=O)c1cc2c(OC)cccc2[nH]1)C(=O)N[C@@H](C[C@@H]1CCNC1=O)C(=O)CO | 10000 nM | 20 nM |  | permeability [4]: Impermeable |
| COCC(=O)[C@H](C[C@@H]1CCNC1=O)NC(=O)[C@H](CC(C)(C)C)NC(=O)[C@H]1CCCO1 | > 100000 nM | 1080 nM |  |  |
| CC(=O)N[C@@H](CC(C)C)C(=O)N[C@@H](C[C@@H]1CCNC1=O)C(=O)COC(=O)c1c(Cl)cccc1Cl |  |  | 1030 nM |  |
| CC(C)(C)C[C@H](NC(=O)c1cc2ccccc2[nH]1)C(=O)N[C@@H](C[C@@H]1CCNC1=O)C(=O)CO | 17000 nM | 20 nM |  |  |
| CC(C)C[C@H](NC(=O)c1nc2ccccc2[nH]1)C(=O)N[C@@H](C[C@@H]1CCNC1=O)C(=O)COC(=O)c1c(Cl)cccc1Cl |  |  |  | K (SARS coronavirus Urbani [2]): 30300 M⁻¹ s⁻¹ |
| COc1cccc2[nH]c(C(=O)N[C@@H](CC(C)C)C(=O)N[C@@H](C[C@@H]3CCNC3=O)C(=O)COC(=O)c3ccccc3C#N)cc12 |  |  | 17 nM |  |
| COc1cccc2[nH]c(C(=O)N[C@@H](CC(C)C)C(=O)N[C@@H](C[C@@H]3CCNC3=O)C(=O)COC(=O)c3c(Cl)cccc3Cl)cc12 | 290 nM |  |  | half-life at 1 µM [6]: > 1 h; half-life at 1 µM [7]: > 4 h; solubility [8]: Insoluble; K (SARS coronavirus Urbani [2]): 63000 M⁻¹ s⁻¹ |
| CC(C)C[C@H](NC(=O)[C@H]1CCCO1)C(=O)N[C@@H](C[C@@H]1CCNC1=O)C(=O)COC(=O)c1c(Cl)cccc1Cl |  |  |  | K (SARS coronavirus Urbani [2]): 5830 M⁻¹ s⁻¹ |
| COc1cccc2[nH]c(C(=O)N[C@@H](CC(C)C)C(=O)N[C@@H](C[C@@H]3CCNC3=O)C(=O)COC(C)=O)cc12 |  |  | 220 nM |  |
| COc1cccc2[nH]c(C(=O)N[C@@H](CCC(C)C)C(=O)N[C@@H](C[C@@H]3CCNC3=O)C(=O)CO)cc12 | 33000 nM | 34 nM |  | permeability [4]: Impermeable |
| COc1cccc2[nH]c(C(=O)N[C@@H](CC3CCCCC3)C(=O)N[C@@H](C[C@@H]3CCNC3=O)C(=O)CO)cc12 | 14000 nM | 44 nM |  | permeability [4]: Impermeable |
| COc1cccc2[nH]c(C(=O)N[C@@H](CC(C)C)C(=O)N[C@@H](C[C@@H]3CCNC3=O)C(=O)COC(=O)c3c(C)cccc3C)cc12 |  |  | 74 nM |  |
